BAP1 inh – inhibitors of BAP1 deubiquitinase, primary screen, biochemical, Ub-AMC fluorescence, kinetic; Ubiquitin carboxyl-terminal hydrolase BAP1 (Homo sapiens), Q92560; recombinant BAP1, Ub-AMC hydrolysis fluorescence kinetic; active compounds read low; calls only at 20 µM; 72,000 tested, 0.48% active; AID 436, 2006;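 active = activity remaining at or below 50% of control, provided the compound also passes the data quality filters; inactive = the rest, including low values that fail the filters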;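 also: 100% = DMSO wells rate and 0% = substrate alone blank rate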
D1 mod – D1 CRE-luciferase signal change, two-sided – cell-based, HEK293 D1, dopamine EC30, D1 allosteric modulator project, primary screen; dopamine EC30 potentiation; actives deviate in either direction; AID 641, 2007; B-score at 10 µM; 58,000 tested, 5.9% active;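 active = luminescence count or its row- and column-corrected plate score outside the 99.7% band of the plate's sample wells, on either side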
M1 ag – M1 muscarinic receptor agonists, primary screen, CHO-M1 cells, Fluo-4 calcium, agonist mode | Fluo-4 calcium fluorescence; active compounds read high | 64,000 tested, 3% active | Muscarinic acetylcholine receptor M1 | AID 626, 2007 | B-score at 10 µM;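 active = fluorescence rise, raw or as B-score row- and column-corrected plate score, outside the 99.7% band of its plate's samples, either direction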
HEK293 NFkB inh – inhibitors of PMA/ionomycin-induced NF-kB reporter, primary screen, antigen receptor NF-kB inhibitor project, cell-based, HEK-293 luciferase reporter, luminescence; inhibition, % at 3 µM; HEK-293 NF-kB luciferase reporter; 62,000 tested, 0.21% active; AID 465, 2006;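 active = inhibition above the mean of all tested compounds plus 3 SD, cut at about 40% in these data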;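 also: 0% = stimulated DMSO wells and 100% = 10 µM reference inhibitor 5653914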
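Signal: luciferase luminescence; Material: HEK-293 cells with stable firefly luciferase reporter driven by four HIV NF-kB elements; Probe or stimulus: PMA with ionomycin; Replication: tested once; Times: 1 h compound pretreatment, then 16 h stimulation at 37 °C, 5% CO2; Benchmarks: DMSO and 10 µM reference inhibitor; Evaluation: per-plate % inhibition versus controls.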
M1 antagonist – antagonists of rat M1 muscarinic receptor | Muscarinic acetylcholine receptor M1 (Rattus norvegicus), P08482 | CHO-M1 cells, Fluo-4 calcium, ACh EC80 antagonist mode; active compounds read low | B-score at 10 µM | 64,000 tested, 3.4% active;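 active = calcium fluorescence response, raw or row-and-column corrected B-score, differing from the plate sample mean either way at a set confidence level, mostly lower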
hDAT+cocaine – changed hDAT dopamine uptake under cocaine IC80, either direction, primary screen, cocaine antagonist project, cell-based, LLC-PK1 hDAT, [14C]-dopamine uptake, MLSMR; B-score at 10 µM; 110,000 tested, 1.3% active; LLC-PK1 hDAT cells, [14C]-dopamine uptake with cocaine IC80; actives deviate in either direction; Sodium-dependent dopamine transporter (Homo sapiens), Q01959;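 active = Z score or B-score, a plate-position-corrected score, falls beyond the plate's 99.7% confidence bounds, in either direction; inactive = both scores lie inside the 99.7% bounds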;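 also: scored against the spread of the other compound wells on the same plate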
D1 mod confirm – D1 receptor positive allosteric modulators, retest, confirmation, cell-based, HEK293 D1, CRE-luciferase, duplicate | luminescence at 10 µM | AID 642, 2007 | shares compounds with D1 mod | dopamine EC30 potentiation; active compounds read high | 2,200 tested, 88% active;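 active = luminescence in either of two replicates above the same-plate mean plus 3 SD of the low-dose dopamine control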
D1 ag no DA – D1 receptor agonism without dopamine, confirmation, mechanism study for D1 allosteric modulator project, cell-based, HEK293 D1, CRE-luciferase, secondary assay 1; shares compounds with D1 mod; luminescence, no dopamine; active compounds read high; luminescence at 10 µM; 1,900 tested, 0.8% active; AID 646, 2007; in the data active = luminescence above about 3900
Isoprot counter – counter-screen for D1 modulators: isoproterenol response in HEK293 cells; shares compounds with D1 mod; HEK293 D1 CRE-luciferase, isoproterenol EC30 counter-screen; 2,200 tested, 63% active; calls only at 10 µM;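 active = luminescence in either replicate above plate mean of wells with a partly effective reference agonist dose plus 3 SD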;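 also: isoproterenol raises cAMP through native beta-adrenoceptor Gs so signal bypasses D1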
Numbers without * were called inactive; i = inactive; . = no result shown; + = active, no number. This is a sample that favours compounds with a hit; in the whole collection about 7.2% have one here.

SMILES	BAP1 inh	D1 mod	M1 ag	HEK293 NFkB inh	M1 antagonist	hDAT+cocaine	D1 mod confirm	D1 ag no DA	Isoprot counter
COc1ccccc1C(=O)Nc1c2c(nn1-c1cccc(C)c1C)CS(=O)(=O)C2	i	6.6*	-0.26	6	-0.043	-1.3	14916*	1716	+
COc1cccc(C(=O)OCCN2C(=O)c3ccccc3C2=O)c1OC	i	3.1*	-0.82	2	0.59	1.7	5788*	1588	+
COc1ccc(OC)c(C2CC(=O)c3c([nH]c(C(=O)OC(C)C)c3C)C2)c1 (centres undefined)	i	2.8*	1.5	34	0.16	-0.12	9020*	2012	+
Cc1cccn2c(=O)cc(O)nc12	i	.	.	.	.	.	.	.	.
CC(C)c1nc2sc3c(SCC(=O)NCc4ccco4)ncnc3c2c2c1CCC2	.	14*	-0.03	13	-0.26	0.083	17912*	.	i
COc1ccc(C2C(C(=O)OCCc3ccccc3)=C(C)NC3=C2C(=O)CCC3)cc1OC (centres undefined)	i	.	.	.	.	.	.	.	.
COc1ccc(N2CCN(CCCNC(=O)Nc3ccccc3)CC2)cc1	.	.	.	.	.	0.12	.	.	.
CSc1nc(NCC(C)C)nc(N2CCOCC2)n1	i	8.8*	-0.003	23	0.074	0.097	26752*	1652	+
O=C1CSc2ccccc2N1Cc1ccccc1F	i	3.5*	1.2	14	0.79	0.053	6672*	1472	i
Cc1onc(-c2ccccc2)c1C(=O)Nc1ccc2c(c1)OCO2	i	5*	-0.29	11	-0.49	0.45	11760*	1796	i
CC1=C(C(=O)OC2CCC(C)CC2)C(c2ccc([N+](=O)[O-])cc2)NC(=O)N1 (centres undefined)	i	.	.	.	.	.	.	.	.
COc1ccccc1-c1nnc2sc(-c3cnccn3)nn12	i	-0.67	-0.46	21	-0.95	0.33	.	.	.
c1ccc(-c2nc(NC3CC3)nc(-n3ccnc3)n2)cc1	i	11*	1.9	8	-0.31	-0.62	26636*	1696	+
Cn1c(=O)c2c(nc(NCCO)n2Cc2cccc3ccccc23)n(C)c1=O	i	.	.	.	.	.	.	.	.
NC(=O)c1cc[n+](CC(=O)Nc2ccccc2C(=O)O)cc1	i	.	.	.	.	.	.	.	.
CCOc1ccc(C2=Nn3c(nnc3-c3ccc(OC)cc3)SC2)cc1	i	7.8*	-0.12	23	1.4	0.52	11104*	1552	+
COc1ccc(CCNS(=O)(=O)c2ccc3c(c2)OCCO3)cc1OC	.	5.2*	-1.2	10	0	0.68	11256*	1696	i
COCCCNc1nc2ccccc2nc1NS(=O)(=O)c1cccs1	i	2.8*	1.5	6	0.84	-0.75	10820*	1644	i
CCOC(=O)CCCSc1nc2sc3c(c2c(=O)[nH]1)CCC3	.	.	.	.	.	0.016	.	.	.
c1ccc(-c2n[nH]nc2-c2ccccc2)cc1	i	17*	0.99	9	-0.047	0.94	18456*	.	+
c1csc(-c2nn3c(Cn4nnc5ccccc54)nnc3s2)c1	i	5.6*	-0.84	16	0	0.13	9180*	1476	i

Source: PubChem BioAssay
